High-throughput results from PubChem BioAssay.
procasp7 counter: counter-screen: procaspase-7 (human) activation; recombinant procaspase-7, Ac-DEVD-pNA absorbance 405 nm; D23A/D198A/D206A triple mutant, cannot self-cleave; scale: DMSO 0, 5 µM enzyme 100; activation, % at 8.5 µM; 0.093% of 330,000 active;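 active = percent activation above the screen-wide mean plus 3 SD, cut at about 25% in these data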
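Assay system: Uncleavable procaspase-7 mutant enzyme / Input: 2 µM procaspase-7 mutant as dispensed / Dosing: single nominal 8.5 µM compound dose, 0.8% DMSO final / Timing: 1 h enzyme–compound preincubation and 2 h substrate reaction, both 25 °C / Detection: p-Nitroaniline absorbance at 405 nm, read at 0 and 120 min / Replication: singlicate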
Neddyl block: inhibitors of human cullin neddylation | P61081+Q13564 | TR-FRET cullin neddylation, biochemical | calls only at 25 µM | 0.58% of 360,000 active | AID 651699; in the data active = inhibition above about 36%
proKLK7 act: activates the human kallikrein-7 zymogen; 0.9% of 370,000 active; AID 652039; activation, % at 7 µM; purified proKLK7, EDANS-DABCYL substrate fluorescence; 100% is mature enzyme control, 0% vehicle;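 active = activation above the mean of all tested compounds plus 3 SD, computed per campaign excluding outliers beyond control limits, cut at about 13% in these data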
Target sequence (P49862 whole entry, looked up): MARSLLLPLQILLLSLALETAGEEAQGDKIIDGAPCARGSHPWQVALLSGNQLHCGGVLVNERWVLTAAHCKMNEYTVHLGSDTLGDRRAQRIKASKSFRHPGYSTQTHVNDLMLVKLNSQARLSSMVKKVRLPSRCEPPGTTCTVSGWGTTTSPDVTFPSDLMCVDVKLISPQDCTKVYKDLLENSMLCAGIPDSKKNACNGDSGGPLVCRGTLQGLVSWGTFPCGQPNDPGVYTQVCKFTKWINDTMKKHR
proCasp3 act: activates human procaspase-3; P42574; recombinant procaspase-3 D3A, Ac-DEVD-pNA absorbance 405 nm; activation, % at 8.5 µM; 0.11% of 330,000 active;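 active = activation above the mean of all tested compounds plus 3 SD, cut at about 21% in these data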;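 also: 0% = DMSO alone and 100% = DMSO wells spiked with extra 5 µM PC-3 D3A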
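System: Procaspase-3 D3A mutant. Medium: Zinc-free 300 mM NaCl, 50 mM HEPES, 0.01% Triton X-100. Schedule: 1 h preincubation plus 2 h reaction at 25 °C. Measured by: 405 nm absorbance of p-nitroaniline, reads at 0 and 120 min. Read-out: percent activation relative to control range.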
proKLK7 act conf: proKLK7 activation, confirmation; shares compounds with proKLK7 act; purified proKLK7, EDANS-DABCYL substrate fluorescence; scaled: vehicle 0, mature enzyme 100; activation, % at 7 µM; 68% of 3,200 active;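 active = activation, as change over the incubation, above the mean of all tested compounds plus 3 SD, cut at about 13% in these data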
EDANS-DABCYL int: optically interferes with EDANS-DABCYL signal, flagging KLK7 hits; shares compounds with proKLK7 act; EDANS-DABCYL substrate fluorescence interference, no enzyme, 4 h; solvent 0%, active enzyme control 100%; activation, % at 7 µM; 80% of 3,200 active;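 active = activation above the all-compound mean plus 3 SD, ignoring values outside control-based bounds, cut at about 4.8% in these data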;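 also: value is the 4 h activation minus the activation read at time zero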
K7 EDANS ctr: optically interferes with EDANS-DABCYL fluorescence, kallikrein-7 activator counter-screen; AID 720493; EC50, µM; 20% of 250 active; EDANS-DABCYL peptide fluorescence interference, no enzyme; shares compounds with proKLK7 act;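 active = compounds that raise the fluorescence signal in this interference counterscreen, with EC50 at or below 10 µM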;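 also: intact quenched peptide substrate alone read at 355 nm excitation and 520 nm emission; signal is fluorescence gain from T0 to T4 after four hours at room temperature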
Numbers without * were called inactive; i = inactive; nt = not tested or not shown. An excerpt weighted towards active compounds, which were near 1.6% of everything screened.

SMILES	procasp7 counter	Neddyl block	proKLK7 act	proCasp3 act	proKLK7 act conf	EDANS-DABCYL int	others
COC1CC=C2CCN3CCC4=C(CC(=O)OC4)C23C1 (configuration not stated)	nt	nt	0.8	nt	nt	nt
O=P(OCCCl)(OCCCl)OCCCl	nt	nt	0.2	nt	nt	nt
CCOC(=O)c1ccccc1N	-0.8	i	-1.4	8.2	nt	nt
CCOC(=O)c1cc2c(cn1)[nH]c1ccccc12	3.1	nt	20.3*	5.3	-2.5	-4.6
CC1(C)CC(=O)c2cc(OCC(=O)N3CCN(Cc4ccccc4)CC3)ccc2O1	-2.0	i	-2.8	-1.3	nt	nt
CCCCNC(=O)c1c(N)n(CCCOC)c2nc3ccccc3nc12	-1.7	nt	-31.3	11.2	nt	nt
CC(C)C(C(=O)NC(C)(C)C)N1C(=O)CN=C(c2ccccc2)c2ccccc21 (configuration not stated)	nt	nt	-0.3	nt	nt	nt
COC(=O)C12CCc3c(ccc4cc(OC)ccc34)C1=CC(=O)C2 (configuration not stated)	nt	i	92.9*	nt	65.2*	79.3*
CCOC(=O)c1c(NS(=O)(=O)c2ccccc2)n(CCCOC)c2nc3ccccc3nc12	-22.6	i	81.9*	-13.1	66.2*	70.0*
Brc1ccc2c(c1)-n1nncc1CNC2	nt	nt	0.9	nt	nt	nt
COc1ccc(Cn2c(N)c(C(=O)NCc3ccco3)c3nc4ccccc4nc32)cc1OC	-15.6	i	-18.0	5.5	nt	nt
Nc1c(C(=O)NCc2ccco2)c2nc3ccccc3nc2n1CCN1CCCCC1	-17.7	nt	62.8*	-14.8	-56.6	-69.0
COc1cc2oc(=O)c(CC(=O)N3C[C@H]4C[C@@H](C3)c3cccc(=O)n3C4)c(C)c2cc1Cl	nt	nt	-0.2	nt	nt	nt
O=C(CCc1ccc(O)cc1)N1C[C@H]2C[C@@H](C1)c1cccc(=O)n1C2	-0.4	i	0.5	-2.1	nt	nt
CCOC(=O)c1c(N)n(CCCOC(=O)c2ccco2)c2nc3ccccc3nc12	-0.4	nt	39.2*	-3.3	63.3*	63.9*
O=C(NCCN1CCC2(CC1)C(=O)NCN2c1ccccc1)c1ccccc1F	nt	nt	-0.2	nt	nt	nt
CN(C)CCN=Cc1c(O)n(CCC2=CCCCC2)c(=O)[nH]c1=O	1.1	i	27.2*	1.9	1.0	-0.3
Cc1c(CC(=O)N2C[C@H]3C[C@@H](C2)c2cccc(=O)n2C3)c(=O)oc2c(C)c(O)ccc12	25.6	nt	65.2*	21.1	67.9*	71.9*
Clc1cc(Cl)cc(CN2Cc3ccccc3-n3nncc3C2)c1	nt	nt	0.1	nt	nt	nt
CCN1CCN(C(=O)COc2ccc3c(c2)C(=O)CC2(CCN(C(C)=O)CC2)O3)CC1	8.3	nt	35.8*	7.5	81.6*	63.2*	K7 EDANS ctr=>69.5
COCCCn1c(N)c(C(=O)OCCOC)c2nc3ccccc3nc21	-4.9	nt	84.1*	-0.8	71.3*	78.0*
